The source of these data is ChEMBL document CHEMBL1122984, “Synthesis and beta-lactamase inhibitory properties of 2 beta-[(acyloxy)methyl]-2-methylpenam-3 alpha-carboxylic acid 1,1-dioxides” (1985).

Converted amounts (≈) assume the structure as drawn.

The target of experiment [1] is Carbapenem-hydrolyzing beta-lactamase KPC (Klebsiella pneumoniae) (UniProt Q9F663).
The test system of experiment [2] is TEM beta-lactamase (Klebsiella pneumoniae). Put plainly: Minimum protective concentration used to protect the compound against Klebsiella pneumoniae A20634 beta-lactamase catalyzed hydrolysis.
In experiment [3] the target is Beta-lactamase (Staphylococcus aureus) (UniProt P00807). Put plainly: Minimum protective concentration used to protect the compound against Staphylococcus aureus A9606 beta-lactamase catalyzed hydrolysis.
Beta-lactamase (Staphylococcus aureus), sequence (P00807 whole entry): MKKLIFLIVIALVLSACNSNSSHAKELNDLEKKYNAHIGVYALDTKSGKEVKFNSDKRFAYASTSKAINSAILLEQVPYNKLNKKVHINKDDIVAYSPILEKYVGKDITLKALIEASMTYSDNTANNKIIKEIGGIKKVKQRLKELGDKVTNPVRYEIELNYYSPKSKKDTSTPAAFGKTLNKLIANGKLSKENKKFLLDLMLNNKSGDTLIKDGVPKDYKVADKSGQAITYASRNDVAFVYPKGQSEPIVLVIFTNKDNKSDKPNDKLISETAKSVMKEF
Experiment [4] deals with Metallo-beta-lactamase type 2 (Bacteroides fragilis) (UniProt P25910). Put plainly: Minimum protective concentration used to protect the compound against Bacteroides fragilis A-22,695 beta-lactamase catalyzed hydrolysis.
Metallo-beta-lactamase type 2 (Bacteroides fragilis), sequence (P25910 whole entry): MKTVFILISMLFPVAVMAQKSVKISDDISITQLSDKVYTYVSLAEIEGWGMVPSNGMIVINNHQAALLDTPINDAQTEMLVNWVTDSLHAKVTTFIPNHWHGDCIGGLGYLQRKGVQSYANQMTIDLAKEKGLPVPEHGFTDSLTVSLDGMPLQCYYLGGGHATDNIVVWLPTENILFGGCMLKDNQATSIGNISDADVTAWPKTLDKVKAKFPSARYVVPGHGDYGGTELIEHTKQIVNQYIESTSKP
Experiment [5] deals with Escherichia coli. Put plainly: Compound alone was evaluated for minimum inhibitory concentration against Escherichia coli A20107. The experiment is classed as functional. In short, it runs like this: (§1)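 Agar dilution MIC: organisms deposited onto medicated agar plates with a Steers replication device.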
Experiment [6] relates to Staphylococcus aureus. Put plainly: Compound alone was evaluated for minimum inhibitory concentration against Staphylococcus aureus A9606. The experiment is classed as functional. In short, it runs like this:
as §1

In experiment [7] the test system is Escherichia coli. Put plainly: Compound alone was evaluated for minimum inhibitory concentration against Escherichia coli A20111. The experiment is classed as functional. In short, it runs like this: as §1
For experiment [8], the system named is Staphylococcus aureus. Put plainly: Compound alone was evaluated for minimum inhibitory concentration against Staphylococcus aureus A15033. The experiment is classed as functional. The essentials: as §1
Experiment [9] deals with Escherichia coli. Put plainly: Compound was evaluated for minimum inhibitory concentration in the presence of amoxicillin against Escherichia coli A20111. The experiment is classed as functional. The essentials: (§2)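 Agar dilution MIC of a 1:1 (w/w) mixture of test compound with amoxicillin. Organisms were applied to medicated agar plates with a Steers replicator.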
Experiment [10] relates to Staphylococcus aureus. Put plainly: Compound was evaluated for minimum inhibitory concentration in the presence of amoxicillin against Staphylococcus aureus A15033. In kind it is functional. In short, it runs like this:
as §2

Experiment [11] has as its system Escherichia coli. Put plainly: Compound was evaluated for minimum inhibitory concentration in the presence of amoxicillin against Escherichia coli A20107. The experiment is classed as functional. The essentials:
as §2

In experiment [12] the test system is Staphylococcus aureus. Put plainly: Compound was evaluated for minimum inhibitory concentration in the presence of amoxicillin against Staphylococcus aureus A9606. The experiment is classed as functional. In short, it runs like this: as §2

Carbapenem-hydrolyzing beta-lactamase KPC (Klebsiella pneumoniae), sequence (Q9F663 whole entry): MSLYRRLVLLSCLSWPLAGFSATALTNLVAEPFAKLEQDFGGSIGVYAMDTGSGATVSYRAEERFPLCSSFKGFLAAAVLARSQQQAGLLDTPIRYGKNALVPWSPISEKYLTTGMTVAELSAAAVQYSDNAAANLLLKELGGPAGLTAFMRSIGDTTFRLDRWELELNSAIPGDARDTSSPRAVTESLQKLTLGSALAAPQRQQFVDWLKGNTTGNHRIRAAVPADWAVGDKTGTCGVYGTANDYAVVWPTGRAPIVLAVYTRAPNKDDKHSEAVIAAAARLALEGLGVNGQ

`CC1(C)[C@H](C(=O)O)N2C(=O)C[C@H]2S1(=O)=O` returned an MPC in experiment [1] of 1.6 µg/mL.

For the compound `C[C@]1(CBr)[C@H](C(=O)O)N2C(=O)CC2S1(=O)=O` (stereo partly drawn), the MPC worked out at 1.6 µg/mL in experiment [2], 3.1 µg/mL in experiment [3] and 12.5 µg/mL in experiment [4].

As for `C[C@]1(CCl)[C@H](C(=O)O)N2C(=O)CC2S1(=O)=O` (stereo partly drawn), the MPC is 3.1 µg/mL in experiment [2], 3.1 µg/mL in experiment [3] and 12.5 µg/mL in [4].

On to `C[C@]1(CO)[C@H](C(=O)O)N2C(=O)CC2S1(=O)=O` (stereo partly drawn), for which the MPC in experiment [2] was 6.2 µg/mL; in experiment [3] it was above 100 µg/mL; in [4] it was 100 µg/mL.

Usually MIC stands for the lowest concentration that inhibits growth of the organism. As to `CC1(C)S[C@@H]2[C@H](NC(=O)[C@H](N)c3ccc(O)cc3)C(=O)N2[C@H]1C(=O)O` [AMOXICILLIN], the MIC in the experiment with Escherichia coli [5] is above 125 µg/mL; with Staphylococcus aureus [6], 32 µg/mL (≈ 87.6 µM); with Escherichia coli [7] it was above 125 µg/mL; in the experiment on Staphylococcus aureus [8], 32 µg/mL (≈ 87.6 µM).

With `O=C(O)[C@H]1/C(=C/CO)O[C@@H]2CC(=O)N21` [CLAVULANIC ACID], the MIC in the experiment on Escherichia coli [9] was found to be 4 µg/mL; with Staphylococcus aureus [10], 4 µg/mL; in the experiment on Escherichia coli [5], 63 µg/mL (≈ 316 µM); in the experiment with Escherichia coli [11], 16 µg/mL; against Staphylococcus aureus [6], 32 µg/mL (≈ 161 µM); in the experiment on Escherichia coli [7] it was 63 µg/mL (≈ 316 µM). Besides, the results for the MIC in the experiment on Staphylococcus aureus [8] and in the experiment with Staphylococcus aureus [12] were 63 µg/mL (≈ 316 µM) and 2 µg/mL, respectively. The MPC in experiment [4] stood at 63 µg/mL.
